From ChEMBL document CHEMBL1132718, “Design and synthesis of imidazoline derivatives active on glucose homeostasis in a rat model of type II diabetes. 2. Syntheses and biological activities of 1,4-dialkyl-, 1,4-dibenzyl, and 1-benzyl-4-alkyl-2-(4',5'-dihydro-1'H-imidazol-2'-yl)piperazines and isosteric analogues of imidazoline” (J Med Chem, 1999) come the findings set out here.

The nature of data set [1]: Partition coefficient (logP). The class given is physicochemical. Particulars: octanol/water.
Data set [2] deals with Rattus norvegicus. Kind of data set: Percent of variation of glycemia value 30 mins after glucose administration by intraperitoneal dose of 100 uM/Kg to STZ rats compared to untreated rats. On the set-up: unit: %. The class given is functional. An outline of the steps:
(§1)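 STZ-diabetic rats: 3-month-old male Wistar (250 g) given streptozotocin 35 mg/kg iv. Single ip dose of 100 µmol/kg, then iv glucose 0.5 g/kg for IVGTT. Read-outs: ΔG (glycemia increment over baseline integrated over 30 min), G30 (glycemia at 30 min), K (disappearance rate 5–30 min). Expressed as percent variation versus untreated STZ rats, normalized to nondiabetic controls; 4–8 rats per compound, ±SEM.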

Data set [3] concerns Rattus norvegicus. Kind of data set: Percent of variation of glycemia value 30 mins after glucose administration with a peroral administration of 100 umol/kg to STZ rats. The class given is functional. On the set-up: unit: %. A digest of the protocol: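 Oral (po) dosing at 100 µmol/kg in STZ rats (male Wistar, 3 months old, 250 g, streptozotocin 35 mg/kg iv), followed by IVGTT with glucose 0.5 g/kg iv. G30 (glycemia 30 min after the glucose load) is expressed as percent variation between treated and untreated STZ rats, relative to nondiabetic controls.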

In data set [4] the test system is Rattus norvegicus. Kind of data set: Rate of glucose disappearance between 5 and 30 min after glucose administration with an intraperitoneal administration of 100 (umol/kg) to STZ rats. The data set is classed as functional, organism-based. An outline of the steps:
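Three-month-old male Wistar rats (250 g) made diabetic with streptozotocin 35 mg/kg iv. Single ip dose of 100 µmol/kg, then IVGTT with glucose 0.5 g/kg iv. K is the rate of glucose disappearance between 5 and 30 min after the glucose load. Expressed as percent variation between treated and untreated diabetic rats, relative to nondiabetic controls. 4–8 rats per compound, ±SEM.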

For data set [5], the system named is Rattus norvegicus. Kind of data set: Incremental glycemia values over baseline integrated over 30 min after glucose administration (iv) at a concentration 0.5 g/kg. The data set is classed as functional. On the set-up: unit: %. A digest of the protocol: as §1

Broadly, the logP is the decadic logarithm of the partition coefficient of the neutral form, usually between octanol and water. The molecule `C=C(C)CN1CCN(CC(=C)C)C(C2=NCCN2)C1` (configuration not stated) showed a logP in data set [1] of 1.45. Further, the G30 stood at 96 in data set [2] and 0 in data set [3]. In data set [4], this molecule showed a K of 117. Also, the “Delta G” value in data set [5] turned out to be 116.

`CN1CCN(Cc2ccc(Cl)cc2Cl)C(CC2=NCCN2)C1` (configuration not stated) returned a G30 in data set [2] of 42. The molecule further displayed a K in data set [4] of 91. Besides, the “Delta G” value in data set [5] came to 19.

For the molecule `C=C(C)CN1CCN(CC(C)C)C(C2=NCCN2)C1` (configuration not stated), the G30 in data set [2] stood at 41. For the same molecule, in data set [4], the K worked out at 76. Also, the “Delta G” value in data set [5] turned out to be 53.

`CN1CCN(Cc2ccc(Cl)cc2Cl)C(C2=NCCN2C)C1` (configuration not stated) displayed a G30 in data set [2] of 75. For the same molecule, the K in data set [4] turned out to be 64. Besides, in data set [5], the “Delta G” value is listed as 24.

In data set [2], `C1CCC(N2CCN(C3CCCC3)C(C3=NCCN3)C2)C1` (configuration not stated) returned a G30 of 103. In data set [4], this molecule displayed a K of 23. Besides, the “Delta G” value in data set [5] worked out at 58.

With `C=CCN1CCN(CC=C)C(C2=NCCN2)C1` (configuration not stated), the G30 in data set [2] was 30. Moreover, the K in data set [4] is 35. Besides, the “Delta G” value in data set [5] is on record as 19.

Turning to `CC(C)CN1CCN(C)C(C2=NCCN2)C1` (configuration not stated), in data set [2], the G30 is recorded as 21. Also, the K in data set [4] worked out at 42. For the same molecule, in data set [5], the “Delta G” value is reported as 40.

For the molecule `CC(C)(C)CN1CCN(CC(C)(C)C)C(C2=NCCN2)C1` (configuration not stated), in data set [2], the G30 is recorded as 81. The molecule further came in with a K in data set [4] of 67. The “Delta G” value in data set [5] was found to be 54.

`CN1CCN(Cc2ccc(Cl)cc2Cl)C(C2=NCCCN2)C1` (configuration not stated) gave a G30 in data set [2] of 30. In data set [4], this molecule displayed a K of 38. Also, in data set [5], the “Delta G” value is given as 47.

Consider `CC(C)N1CCN(C(C)C)C(C2=NCCN2)C1` (configuration not stated), for which the logP in data set [1] is 1.15. Moreover, the G30 in data set [2] is 89; in data set [3] it was 73. The molecule further displayed a K in data set [4] of 47. Also, the “Delta G” value in data set [5] came out at 138.

Turning to `CC(C)N1CCN(C(C)C)C(CC2=NCCN2)C1` (configuration not stated), in data set [2], the G30 was determined as 0. In data set [4], this molecule returned a K of 79. In addition, the “Delta G” value in data set [5] came out at 27.

In data set [2], `C/N=C(/N)C1CN(Cc2ccccc2)CCN1Cc1ccccc1` (configuration not stated) displayed a G30 of 62. In data set [4], the K was 60. Further, the “Delta G” value in data set [5] was 50.

Molecule `CN1CCN(c2ccccc2)C(C2=NCCN2)C1` (configuration not stated) registered a G30 in data set [2] of 28. Besides, the K in data set [4] came out at 39. The “Delta G” value in data set [5] is reported as 6.

The molecule `C/N=C(/N)C1CN(C(C)C)CCN1C(C)C` (configuration not stated) had a G30 in data set [2] of 77. For the same molecule, in data set [4], the K was determined as 62. In data set [5], the “Delta G” value amounted to 43.

Turning to `c1ccc(CN2CCN(Cc3ccccc3)C(CC3=NCCN3)C2)cc1` (configuration not stated), in data set [2], the G30 is reported as 0. Further, in data set [4], the K came out at 49.

The molecule `CN1CCN(c2ccccc2Cl)CC1C1=NCCN1` (configuration not stated) had a G30 in data set [2] of 17. In addition, in data set [4], the K was 60. Besides, the “Delta G” value in data set [5] worked out at 10.

For the molecule `CN1CCN(Cc2ccc(Cl)cc2Cl)C(C2=NCCN2)C1` (configuration not stated), the log partition coefficient (logP) in data set [1] worked out at 2.21. Also, the G30 in data set [2] is given as 112; in data set [3] it was 64. Moreover, the “Delta G” value in data set [5] was determined as 105.

`C=CCN1CCN(CC(C)C)C(C2=NCCN2)C1` (configuration not stated) yielded a lipophilicity (logP) in data set [1] of 1.3. For the same molecule, the G30 is given as 55 in data set [2] and 23 in data set [3]. In data set [4], this molecule yielded a K of 61. In addition, the “Delta G” value in data set [5] was 115.

Take `C1CNC(C2CN(C(C3CC3)C3CC3)CCN2C(C2CC2)C2CC2)=N1` (configuration not stated): in data set [2], the G30 is reported as 89. In data set [4], this molecule yielded a K of 41. Moreover, the “Delta G” value in data set [5] is 24.

In turn, `CN1CCN(Cc2ccccc2Cl)C(C2=NCCO2)C1` (configuration not stated) gave a G30 in data set [2] of 0. The same molecule gave a K in data set [4] of 0. Also, the “Delta G” value in data set [5] amounted to 8.

In data set [2], `CC(C)N1CCN(c2ccccc2)CC1C1=NCCN1` (configuration not stated) yielded a G30 of 15. Moreover, in data set [4], the K was 60. Further, the “Delta G” value in data set [5] is 0.

Turning to `CC(C)N1CCN(c2ccccc2)C(C2=NCCN2)C1` (configuration not stated), the G30 in data set [2] is recorded as 91. Also, the K in data set [4] is 102. Moreover, the “Delta G” value in data set [5] is 11.

In data set [2], `COc1ccccc1CN1CCN(C)CC1CC1=NCCN1` (configuration not stated) returned a G30 of 36. The molecule also showed a K in data set [4] of 53. Besides, the “Delta G” value in data set [5] is 31.

Molecule `CN1CCN(C(C2CC2)C2CC2)C(C2=NCCN2)C1` (configuration not stated) showed a G30 in data set [2] of 55. Moreover, the K in data set [4] stood at 47. Further, the “Delta G” value in data set [5] came out at 101.

Consider `CC(C)CN1CCN(CC(C)C)C(C2=NCCN2)C1` (configuration not stated), for which the log partition coefficient (logP) in data set [1] is 2.18. For the same molecule, the G30 is reported as 89 in data set [2] and 66 in data set [3]. In data set [4], this molecule had a K of 79. Besides, in data set [5], the “Delta G” value was found to be 141.

Molecule `c1ccc2c(c1)OCC(C1=NCCN1)O2` (configuration not stated) [IDAZOXAN] came in with a G30 in data set [2] of 48. Also, the K in data set [4] turned out to be 79. Besides, the “Delta G” value in data set [5] was 8.

In data set [2], `c1ccc(C(CC2=NCCN2)c2ccccn2)cc1` (configuration not stated) [MIDAGLIZOLE] displayed a G30 of 121. Also, the “Delta G” value in data set [5] is listed as 32.

The molecule `CCC(C)CN1CCN(CC(C)CC)C(C2=NCCN2)C1` (configuration not stated) came in with a log partition coefficient (logP) in data set [1] of 3.22. For the same molecule, the G30 in data set [2] is reported as 83; in data set [3], 4.3. For the same molecule, the K in data set [4] stood at 82. Moreover, in data set [5], the “Delta G” value turned out to be 104.

Molecule `CN1CCN(Cc2ccc(Cl)cc2Cl)C(c2ncc[nH]2)C1` (configuration not stated) displayed a G30 in data set [2] of 14. The same molecule yielded a K in data set [4] of 37. For the same molecule, the “Delta G” value in data set [5] came out at 0.

In data set [2], `N=C(N)C1CN(Cc2ccccc2)CCN1Cc1ccccc1` (configuration not stated) gave a G30 of 65. This molecule also came in with a K in data set [4] of 65. For the same molecule, in data set [5], the “Delta G” value was 55.

For `CC(C)CN1CCN(C)CC1C1=NCCN1` (configuration not stated), the G30 in data set [2] turned out to be 48. For the same molecule, the K in data set [4] worked out at 55. Also, in data set [5], the “Delta G” value was determined as 113.
